Activity calls are given as the source filed them. No cut-off for these calls is given here.
Key:
[1] = biological target: T1, 5-hydroxytryptamine receptor 2C (Homo sapiens) (UniProt P28335); experiment: Positive allosteric modulation of human 5-HT2C receptor expressed in human HeLa-K1 cells assessed as potentiation of 5-HT-induced inositol monophosphate release at 10 uM after 20 mins by HTRF assay relative to control; format: functional, cell-based
T1 sequence (whole entry): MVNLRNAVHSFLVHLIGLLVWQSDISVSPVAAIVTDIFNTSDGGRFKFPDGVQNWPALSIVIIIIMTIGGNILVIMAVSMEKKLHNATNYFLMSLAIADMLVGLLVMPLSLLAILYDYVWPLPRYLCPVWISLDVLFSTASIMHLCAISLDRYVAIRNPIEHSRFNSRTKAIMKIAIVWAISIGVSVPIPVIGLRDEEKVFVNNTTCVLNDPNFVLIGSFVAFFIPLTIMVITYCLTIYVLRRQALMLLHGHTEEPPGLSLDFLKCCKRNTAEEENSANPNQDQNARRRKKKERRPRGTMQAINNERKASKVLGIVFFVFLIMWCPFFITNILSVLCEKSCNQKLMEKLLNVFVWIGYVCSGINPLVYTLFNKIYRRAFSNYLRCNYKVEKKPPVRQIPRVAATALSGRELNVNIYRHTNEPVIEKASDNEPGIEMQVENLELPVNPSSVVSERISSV
Outline: (§1)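 IP-One HTRF assay in CHO-K1 cells (human 5-HT2A, 5-HT2B) or HeLa-K1 cells (human 5-HT2C), seeded and grown 24 h at 37 °C. Test compound and/or 5-HT added in stimulation buffer, then 20 min at 37 °C before IP1 read-out. Data normalized to 5-HT maximal effect and fitted by nonlinear regression. Triplicates, mean ± SD.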

Rattus norvegicus [2] = experiment: Antiobesity activity in Wistar rat assessed as reduction in food intake at 2 mg/kg, ip after 4 hrs; format: functional, organism-based
Outline: (§2)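 Male Wistar rats, 200−250 g, aged 10−12 weeks, food-deprived 16 h before refeeding. Compound given ip in sterile saline; food and water intake measured at 30, 60, 120 and 240 min after food presentation. Where used, antagonist (3 mg/kg, ip) or other pretreatments were injected 30 min before the compound. Mean ± SEM, at least eight rats per group.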

Rattus norvegicus [3] = experiment: Antiobesity activity in Wistar rat assessed as reduction in food intake at 2 mg/kg, ip after 4 hrs in presence of 5-HT2C antagonist SB-242084; format: functional, organism-based; outline: as §2
Rattus norvegicus [4] = experiment: Antiobesity activity in Wistar rat assessed as reduction in food intake at 2 mg/kg, ip measured up to 4 hrs; format: functional, organism-based; outline: as §2
Rattus norvegicus [5] = experiment: In vivo positive allosteric modulation of serotonin-induced feeding suppression in Wistar rat at 0.5 mg/kg, ip after 4 hrs in presence of 2 mg/kg selective serotonin reuptake inhibitor sertraline; format: functional, organism-based
Outline: (§3)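 Male Wistar rats, 200−250 g, 10−12 weeks, food-deprived 16 h before refeeding. Test compound given ip in sterile saline. Sertraline, ketanserin (2 mg/kg) or 5-HT2C antagonist (3 mg/kg) was given ip 30 min before the test compound. Food and water intake measured 30, 60, 120 and 240 min after food presentation. Mean ± SEM, at least 8 rats per group.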

[6] = biological target: T1, 5-hydroxytryptamine receptor 2C (Homo sapiens); experiment: Positive allosteric modulation of human 5-HT2C receptor expressed in human HeLa-K1 cells assessed as potentiation of 5-HT-induced inositol monophosphate release at 1 uM after 20 mins by HTRF assay relative to control; format: functional, cell-based
Rattus norvegicus [7] = experiment: Antiobesity activity in Wistar rat assessed as reduction in food intake at 2 mg/kg, ip after 4 hrs in presence of 5-HT2A antagonist ketanserin; format: functional, organism-based; outline: as §3
Rattus norvegicus [8] = experiment: Antiobesity activity in continuous food access Wistar rat model assessed as reduction in food intake at 2 mg/kg, ip administered daily for 7 days; format: functional, organism-based
Outline: (§4)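 Wistar rats made obese on 60% fat diet (5.24 kcal/g) for 8 weeks. Free-feeding rats got a daily ip injection of compound (2 mg/kg) or vehicle for 7 days. Daily chow intake (kcal/kg body weight) and body weight gain (g) recorded. Mean ± SEM, n ≥ 8 per group.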

[9] = biological target: T1, 5-hydroxytryptamine receptor 2C (Homo sapiens); experiment: Displacement of [3H]-LSD from human 5-HT2C receptor expressed in human HeLa-K1 cell membranes at 10 uM after 60 mins relative to control
Outline: (§5)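 Membranes from 5-HT2C-HeLa cells with test compound (10 μM) in 50 mM Tris-HCl pH 7.4. Radioligands: [3H]mesulergine 4 nM, [3H]LSD 2 nM (15 μg protein each), [3H]clozapine 15 nM (20 μg), 60 min at 27 °C. [3H]5-HT 2 nM (60 μg), 180 min at 4 °C. Nonspecific binding with 10 μM mianserin. Filtered and washed, then counted. Triplicates, mean ± SD.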

[10] = biological target: T1, 5-hydroxytryptamine receptor 2C (Homo sapiens); experiment: Displacement of [3H]-clozapine from human 5-HT2C receptor expressed in human HeLa-K1 cell membranes at 10 uM after 60 mins relative to control; outline: as §5
Rattus norvegicus [11] = experiment: Toxicity in Wistar rat assessed as induction of hypolocomotion at 2 mg/kg, ip after 30 mins by open field test; format: organism-based; conditions: in vivo, 0.5 h
Outline: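 Rats handled for 7 days before testing. Tested 30 min after ip dosing (2 mg/kg), placed in the centre of the open field. Distance walked was recorded automatically over 10 min. No retesting.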

[12] = biological target: T2, 5-hydroxytryptamine receptor 2B (Homo sapiens, UniProt P41595); experiment: Positive allosteric modulation of human 5-HT2B receptor expressed in CHO-K1 cells assessed as potentiation of 5-HT-induced inositol monophosphate release at 10 uM after 20 mins by HTRF assay; format: cell-based; outline: as §1
[13] = biological target: T1, 5-hydroxytryptamine receptor 2C (Homo sapiens); experiment: Displacement of [3H]-LSD from human 5-HT2C receptor expressed in human HeLa-K1 cell membranes at 1 uM after 60 mins relative to control
Rattus norvegicus [14] = experiment: Antiobesity activity in Wistar rat assessed as reduction in food intake at 1 mg/kg, ip after 4 hrs in presence of 5-HT2C antagonist SB-242084; format: functional, organism-based; outline: as §3
Rattus norvegicus [15] = experiment: Antiobesity activity in restricted food access Wistar rat model assessed as reduction in body weight at 2 mg/kg, ip administered 30 mins prior to food presentation measured after 4 hrs on every day for 7 days; format: functional, organism-based
Outline: (§6)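 Rats had food for 4 h/day. Once the feeding baseline was stable, compound (2 mg/kg ip) or vehicle was given 30 min before food presentation. Food and water intake read at the end of the 4 h period. Repeated on 7 consecutive days, with total intake and body weight tracked. Mean ± SEM, n ≥ 8.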

Rattus norvegicus [16] = experiment: Antiobesity activity in continuous food access Wistar rat model assessed as reduction in body weight at 2 mg/kg, ip administered daily for 7 days; format: functional, organism-based; outline: as §4
[17] = biological target: T1, 5-hydroxytryptamine receptor 2C (Homo sapiens); experiment: Intrinsic agonist activity at human 5-HT2C receptor expressed in human HeLa-K1 cells assessed as induction of inositol monophosphate release after 20 mins by HTRF assay; format: functional, cell-based; outline: as §1
[18] = biological target: T2, 5-hydroxytryptamine receptor 2B; experiment: Intrinsic agonist activity at human 5-HT2B receptor expressed in CHO-K1 cells assessed as induction of inositol monophosphate release at 10 uM after 20 mins by HTRF assay; format: cell-based; outline: as §1
[19] = biological target: T3, 5-hydroxytryptamine receptor 2C (Homo sapiens, UniProt P28335); experiment: (§7) Positive allosteric modulation of human 5-HT2C receptor expressed in human HeLa-K1 cells assessed as potentiation of 5-HT-induced inositol monophosphate release after 20 mins by HTRF assay; format: functional, cell-based; outline: as §1
T3 sequence (P28335 whole entry): T1 sequence (whole entry)

[20] = biological target: T1, 5-hydroxytryptamine receptor 2C (Homo sapiens); experiment: as §7; format: functional, cell-based; outline: as §1
Rattus norvegicus [21] = experiment: Antiobesity activity in Wistar rat assessed as reduction in food intake at 10 mg/kg, ip after 4 hrs relative to control; format: functional; set-up: scale not given: the % may be the effect or the level left; outline: as §3
Rattus norvegicus [22] = experiment: In vivo positive allosteric modulation of serotonin-induced feeding suppression in Wistar rat at 2 mg/kg, ip after 4 hrs in presence of 5 mg/kg selective serotonin reuptake inhibitor sertraline; format: functional, organism-based; outline: as §3
[23] = biological target: T4, 5-hydroxytryptamine receptor 2A (Homo sapiens, UniProt P28223); experiment: Positive allosteric modulation of human 5-HT2A receptor expressed in CHO-K1 cells assessed as potentiation of 5-HT-induced inositol monophosphate release at 10 uM after 20 mins by HTRF assay; format: cell-based; outline: as §1
[24] = biological target: T4, 5-hydroxytryptamine receptor 2A; experiment: Intrinsic agonist activity at human 5-HT2A receptor expressed in CHO-K1 cells assessed as induction of inositol monophosphate release at 10 uM after 20 mins by HTRF assay; format: cell-based; outline: as §1
[25] = biological target: T1, 5-hydroxytryptamine receptor 2C (Homo sapiens); experiment: Displacement of [3H]-5-HT from human 5-HT2C receptor expressed in human HeLa-K1 cell membranes at 10 uM after 180 mins relative to control; outline: as §5
Rattus norvegicus [26] = experiment: Antiobesity activity in restricted food access Wistar rat model assessed as reduction in food intake at 2 mg/kg, ip administered 30 mins prior to food presentation measured after 4 hrs on every day for 7 days; format: functional, organism-based; outline: as §6
[27] = biological target: T1, 5-hydroxytryptamine receptor 2C (Homo sapiens); experiment: Displacement of [3H]-mesulergine from human 5-HT2C receptor expressed in human HeLa-K1 cell membranes at 10 uM after 60 mins relative to control; outline: as §5
Rattus norvegicus [28] = experiment: Toxicity in Wistar rat assessed as induction of malaise at 2 mg/kg, ip measured 30 mins for 2 days by conditioned taste aversion test; format: organism-based; conditions: in vivo
Outline: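 Rats water-deprived 24 h, then trained to drink from a graded bottle in 30 min sessions for 4 days. On day 5, 0.1% saccharin replaced water, and 30 min later rats got ip vehicle, compound (2 mg/kg) or LiCl (0.4 M, 7.5 mL/kg). Water intake was recorded over 30 min on the next 2 days, then a water or saccharin choice was measured.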

[29] = Ratio of drug level in brain to plasma in Wistar rat at 10 mg/kg, ip measured up to 6 hrs; format: ADME, organism-based; conditions: read-out: BPR
Rattus norvegicus [30] = experiment: Toxicity in Wistar rat assessed as induction of hypolocomotion at 0.5 to 2 mg/kg, ip after 30 mins by elevated plus maze test; format: organism-based; conditions: in vivo, 0.5 h
Outline: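 Maze-naive rats handled for 7 days. Placed in the centre facing an open arm 30 min after ip dosing. Open-arm entries and % time in open arms scored over 5 min. No retesting.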

T2 sequence (P41595 whole entry): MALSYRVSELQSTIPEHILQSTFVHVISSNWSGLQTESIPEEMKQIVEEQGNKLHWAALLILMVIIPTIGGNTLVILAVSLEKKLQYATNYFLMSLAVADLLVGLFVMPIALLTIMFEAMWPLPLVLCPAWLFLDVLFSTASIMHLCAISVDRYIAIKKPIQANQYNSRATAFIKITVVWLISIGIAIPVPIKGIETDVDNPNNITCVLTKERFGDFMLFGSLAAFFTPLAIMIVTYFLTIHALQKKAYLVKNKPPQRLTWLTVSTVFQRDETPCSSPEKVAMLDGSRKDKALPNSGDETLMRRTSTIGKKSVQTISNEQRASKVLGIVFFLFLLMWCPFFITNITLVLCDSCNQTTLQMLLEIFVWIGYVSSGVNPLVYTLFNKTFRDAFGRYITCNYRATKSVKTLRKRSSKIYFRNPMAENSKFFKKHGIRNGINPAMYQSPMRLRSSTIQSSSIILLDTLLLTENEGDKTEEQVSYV
T4 sequence (P28223 whole entry): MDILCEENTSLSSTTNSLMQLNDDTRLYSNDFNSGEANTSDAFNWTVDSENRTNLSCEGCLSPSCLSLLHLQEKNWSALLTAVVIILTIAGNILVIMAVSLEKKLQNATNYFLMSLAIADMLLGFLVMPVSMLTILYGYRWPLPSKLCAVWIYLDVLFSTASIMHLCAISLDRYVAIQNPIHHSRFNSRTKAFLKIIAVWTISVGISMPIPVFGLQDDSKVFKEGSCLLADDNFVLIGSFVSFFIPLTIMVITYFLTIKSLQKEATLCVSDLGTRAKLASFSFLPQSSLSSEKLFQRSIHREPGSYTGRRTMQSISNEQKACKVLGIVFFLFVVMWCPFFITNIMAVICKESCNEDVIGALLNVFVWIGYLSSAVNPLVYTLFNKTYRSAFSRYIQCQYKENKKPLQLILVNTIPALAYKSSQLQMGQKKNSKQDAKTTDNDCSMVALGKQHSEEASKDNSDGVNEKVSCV

`c1ccc(Cn2cc(CNc3ccnnc3)c3ccccc32)cc1` gave an Activity [1] of 0%.

Work on `COc1ccccc1Cn1cc(CNc2cccnc2)c2ccccc21` yielded an Activity [1] of 0%.

For `COc1ccc(Cn2cc(CNc3cccnc3)c3ccccc32)cc1`, the Activity [1] was 6%.

In the case of `Fc1ccc(Cn2cc(CNc3cccnc3)c3ccccc32)cc1`, the Activity [1] is reported as 9%.

Work on `FC(F)(F)c1ccc(Cn2cc(CNc3cccnc3)c3ccccc32)cc1` yielded an Activity [1] of 8%.

`Clc1cccc(Cn2cc(CNc3cccnc3)c3ccccc32)c1` gave an Activity [1] of 26%.

In the case of `Brc1cccc(Cn2cc(CNc3cccnc3)c3ccccc32)c1`, the Activity [1] is reported as 7%.

Compound `Fc1ccc(Cn2cc(CNc3cccnc3)c3ccccc32)c(F)c1` has an Activity [1] of 9%.

Compound `Cc1cccc(Cn2cc(CNc3cccnc3)c3ccccc32)c1` has an Activity [1] of 27%.

With `Clc1ccc(Cn2cc(CNc3cccnc3)c3ccccc32)cc1` the Activity [1] was 13%.

`c1cncc(Cn2cc(CNc3cccnc3)c3ccccc32)c1` gave an Activity [1] of 25%.

`c1ccc(Cn2cc(CNc3ccccn3)c3ccccc32)cc1` gave an Activity [1] of 25%.

Work on `c1ccc(Cn2cc(CNc3cncnc3)c3ccccc32)cc1` yielded an Activity [1] of 20%.

Compound `Fc1ccccc1Cn1cc(CNc2cccnc2)c2ccccc21` has an Activity [1] of 6%.

For `O=C1Nc2cc(Cl)c(Cl)cc2N2CCNC[C@H]12`, the Activity (Rattus norvegicus [2]) was “inactive”, the Activity (Rattus norvegicus [3]) was “inactive” and the Activity (Rattus norvegicus [4]) was “Active”.

`c1ccc(Cn2cc(CNc3cnccn3)c3ccccc32)cc1` showed an Activity [1] of 0%.

In the case of `c1ccc(Cn2cc(CNc3cccnc3)c3ccccc32)cc1`, the Activity (Rattus norvegicus [5]) is reported as “Active”, the Activity [6] is reported as 28% and the Activity (Rattus norvegicus [7]) is reported as “Active”. The Activity (Rattus norvegicus [8]) was “Active”, the inhibition [9] was 67% and the inhibition [10] was 36%. The Activity (Rattus norvegicus [11]) was “Toxic”, the Activity [12] was “Not Active” and the inhibition [13] was 21%. For the same compound, the Activity (Rattus norvegicus [2]) was “Active”, the Activity (Rattus norvegicus [14]) was “Active” and the Activity (Rattus norvegicus [15]) was “Active”. The Activity (Rattus norvegicus [16]) was “Active”, the Activity [17] was “inactive” and the Activity [18] was “Not Active”. For the same compound, the EC50 [19] was 16 nM, the Activity [20] was “Dose-dependent effect” and the Activity (Rattus norvegicus [21]) was 50%. For the same compound, the Activity (Rattus norvegicus [22]) was “Active”, the Activity [23] was “Not Active” and the Activity [24] was “Not Active”. The inhibition [25] was 37%, the Activity (Rattus norvegicus [26]) was “Active” and the inhibition [27] was 26%. For the same compound, the Activity [1] was 35%, the Activity (Rattus norvegicus [28]) was “Non-Toxic” and the Kp at 6 h [29] was 3.8. For the same compound, the Activity (Rattus norvegicus [30]) was “Toxic”.

Work on `Fc1cc(Cl)ccc1Cn1cc(CNc2cccnc2)c2ccccc21` yielded an Activity [1] of 9%.

Compound `c1cncc(NCc2cn(CC3CC3)c3ccccc23)c1` has an Activity [1] of 0%.

From ChEMBL document CHEMBL4028890, “A Positive Allosteric Modulator of the Serotonin 5-HT2C Receptor for Obesity” (J Med Chem, 2017)
